How the values were obtained:
Cathepsin D = Cathepsin D (Homo sapiens, UniProt P07339); assay: Inhibition of human recombinant CatD using Mca-GKPILFFRLK(DNP)-dR-NH2 as substrate after 1 hr by fluorescence analysis
MDR1 (human) [1] = assay: Apparent permeability across MDCK cells expressing human MDR1 at 5 uM after 2 hrs by LC-MS analysis; type: ADME, cell-based, Canis lupus familiaris; conditions: dog
Procedure, shortened: (§1)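 MDCK cells retrovirally transduced with human MDR1, seeded on transwells ≥3 days; bidirectional transport at 5 μM, 2 h, 37 °C, LC/MS quantitation. Papp = (dQ/dt)/(A·C0), A 0.11 cm2; ER = Papp B>A / Papp A>B. Means of at least three experiments.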

MDR1 (human) [2] = assay: Efflux ratio of permeability from basolateral to apical over apical to basolateral side of MDCK cells expressing human MDR1 at 5 uM after 2 hrs by LC/MS analysis; type: ADME, cell-based, Canis lupus familiaris; conditions: dog; procedure, shortened: as §1
Cytochrome P450 3A4 = Cytochrome P450 3A4 (Homo sapiens, UniProt P08684); assay: Inhibition of CYP3A4; type: ADME
Cytochrome P450 3A4, sequence (P08684 whole entry): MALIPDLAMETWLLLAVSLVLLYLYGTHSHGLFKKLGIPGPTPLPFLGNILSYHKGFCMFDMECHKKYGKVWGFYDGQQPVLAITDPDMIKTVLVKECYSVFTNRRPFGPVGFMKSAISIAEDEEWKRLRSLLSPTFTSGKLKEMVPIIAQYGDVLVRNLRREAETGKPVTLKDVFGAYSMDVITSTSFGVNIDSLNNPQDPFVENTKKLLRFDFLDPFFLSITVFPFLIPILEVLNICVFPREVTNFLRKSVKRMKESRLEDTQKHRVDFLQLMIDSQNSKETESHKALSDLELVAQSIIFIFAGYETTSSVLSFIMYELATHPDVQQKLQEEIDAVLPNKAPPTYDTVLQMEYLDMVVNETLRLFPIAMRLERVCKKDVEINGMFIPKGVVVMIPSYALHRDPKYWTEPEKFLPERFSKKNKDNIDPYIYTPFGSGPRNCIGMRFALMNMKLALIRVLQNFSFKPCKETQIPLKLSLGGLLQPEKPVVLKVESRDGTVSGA

Beta-secretase 1 = Beta-secretase 1 (Homo sapiens, UniProt P56817)
Beta-secretase 1, sequence (P56817 whole entry): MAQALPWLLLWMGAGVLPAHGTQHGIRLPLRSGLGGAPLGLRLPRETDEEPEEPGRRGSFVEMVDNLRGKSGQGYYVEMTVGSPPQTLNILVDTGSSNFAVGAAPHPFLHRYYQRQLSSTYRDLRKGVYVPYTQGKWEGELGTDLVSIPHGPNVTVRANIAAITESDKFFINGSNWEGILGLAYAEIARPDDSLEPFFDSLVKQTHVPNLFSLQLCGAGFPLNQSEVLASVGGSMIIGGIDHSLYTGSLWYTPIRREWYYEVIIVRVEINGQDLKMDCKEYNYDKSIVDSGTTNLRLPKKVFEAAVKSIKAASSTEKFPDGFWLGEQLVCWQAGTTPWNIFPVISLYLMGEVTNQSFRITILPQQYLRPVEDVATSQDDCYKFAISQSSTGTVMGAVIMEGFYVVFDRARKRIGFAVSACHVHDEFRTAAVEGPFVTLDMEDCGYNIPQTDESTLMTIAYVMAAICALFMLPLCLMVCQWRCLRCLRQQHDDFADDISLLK

Cathepsin D, sequence (P07339 65-162 limits assumed): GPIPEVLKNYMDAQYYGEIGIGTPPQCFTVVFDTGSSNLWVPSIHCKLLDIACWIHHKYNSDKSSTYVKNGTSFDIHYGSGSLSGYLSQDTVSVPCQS
Cathepsin D, sequence (P07339 169-412 limits assumed): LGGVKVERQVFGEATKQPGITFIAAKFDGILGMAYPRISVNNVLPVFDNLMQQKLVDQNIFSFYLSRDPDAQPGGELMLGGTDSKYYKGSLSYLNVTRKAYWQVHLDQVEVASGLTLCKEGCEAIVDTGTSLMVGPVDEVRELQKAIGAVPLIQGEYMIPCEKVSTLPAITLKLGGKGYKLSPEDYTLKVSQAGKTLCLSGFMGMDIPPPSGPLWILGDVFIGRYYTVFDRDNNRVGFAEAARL

Row | Structure (SMILES) | IC50 (Cathepsin D) [nM] | Papp at 2 h, 5 µM (MDR1 (human) [1]) [×10⁻⁶ cm/s] | efflux ratio at 2 h, 5 µM (MDR1 (human) [2]) | IC50 (Cytochrome P450 3A4) [nM] | IC50 (Beta-secretase 1) [nM]
1 | CC(C)(O)c1cccc(CN[C@H]2CS(=O)(=O)C[C@@H](Cc3cc(F)c(N)c(OC(C(F)(F)F)C(F)(F)F)c3)[C@@H]2O)c1 | 1320 | 11 | 30 | 2100 | 2
2 | CC(C)(C)c1cccc(CN[C@H]2CS(=O)(=O)C[C@@H](Cc3ccc(N)c(OC(F)(F)F)c3)[C@@H]2O)c1 (racemic) | 7990 | 15 | 2 |  | 130
3 | CC(C)(C)Cn1cc(CN[C@H]2CS(=O)(=O)C[C@@H](Cc3cc(F)c(N)c(OC(C(F)(F)F)C(F)(F)F)c3)[C@@H]2O)cn1 | 2810 | 16 | 46 | 6700 | 36
4 | CC(C)(C)c1cccc(CN[C@H]2CS(=O)(=O)C[C@@H](Cc3cc(F)c4c(c3)C3(CCC(F)(F)CC3)CN4)[C@@H]2O)c1 (racemic) | 3530 |  |  |  | 
5 | CC(C)(C)c1cccc(CN[C@H]2CS(=O)(=O)C[C@@H](Cc3ccc(N)c(OCC(F)(F)F)c3)[C@@H]2O)c1 | 4370 | 23 | 3 |  | 36
6 | CC1(C)OCc2ccc(CN[C@H]3CS(=O)(=O)C[C@@H](Cc4cc(F)c(N)c(OC(C(F)(F)F)C(F)(F)F)c4)[C@@H]3O)cc21 | 1510 | 21 |  | 700 | 
7 | CCOC[C@@H](Oc1cc(C[C@@H]2CS(=O)(=O)C[C@H](NCc3cccc(C(C)(C)C)c3)[C@H]2O)cc(F)c1N)C(F)(F)F | 230 | 11 |  |  | 
8 | CC(C)(C)c1cccc(CN[C@H]2CS(=O)(=O)C[C@@H](Cc3cc(F)c4c(c3)C3(CCC3)CN4)[C@@H]2O)c1 (racemic) | 80 | 6 | 3 |  | 560
9 | CCCOc1cccc(C[C@@H]2CS(=O)(=O)C[C@H](NCc3cccc(C(C)(C)C)c3)[C@H]2O)c1 (relative stereo) | 290 | 2 | 1 |  | 670
10 | CC(C)(CO)c1cccc(CN[C@H]2CS(=O)(=O)C[C@@H](Cc3cc(F)c(N)c(OC(C(F)(F)F)C(F)(F)F)c3)[C@@H]2O)c1 | 600 | 12 | 35 | 800 | 2
11 | CCc1c[nH]c2ccc(C[C@@H]3CS(=O)(=O)C[C@H](NCc4cccc(C(C)(C)C)c4)[C@H]3O)cc12 (racemic) | 2480 |  |  |  | 200
12 | CCc1cc(C[C@@H]2CS(=O)(=O)C[C@H](NCc3cccc(C(C)(C)C)c3)[C@H]2O)cc(F)c1NC(=O)CN(C)C | > 10000 | 13 |  |  | 
13 | CC(C)(C)c1cccc(CN[C@H]2CS(=O)(=O)C[C@@H](Cc3ccc4[nH]cc(CC(F)F)c4c3)[C@@H]2O)c1 (racemic) | 1220 | 6 | 8 |  | 
14 | CC(F)(F)c1cccc(CN[C@H]2CS(=O)(=O)C[C@@H](Cc3cc(F)c(N)c(Br)c3)[C@@H]2O)c1 | 4160 | 28 | 4 |  | 
15 | Nc1c(F)cc(C[C@@H]2CS(=O)(=O)C[C@H](NCc3cccc(OC(F)(F)F)c3)[C@H]2O)cc1OC(C(F)(F)F)C(F)(F)F | 2530 | 12 | 6 | 9200 | 44
16 | Nc1c(F)cc(C[C@@H]2CS(=O)(=O)C[C@H](N)[C@H]2O)cc1OC(C(F)(F)F)C(F)(F)F | > 10000 | 13 | 17 |  | > 10000
17 | CN(C)CC(=O)Nc1ccc(C[C@@H]2CS(=O)(=O)C[C@H](NCc3cccc(C(C)(C)C)c3)[C@H]2O)cc1F | > 10000 | 6 |  |  | 
18 | CCCc1n[nH]c2ccc(C[C@@H]3CS(=O)(=O)C[C@H](NCc4cccc(C(C)(C)C)c4)[C@H]3O)cc12 (racemic) | 1630 | 30 | 49 |  | 220
19 | CC(C)(C)c1cccc(CN[C@H]2CS(=O)(=O)C[C@@H](Cc3ccc4[nH]cc(CC(F)(F)F)c4c3)[C@@H]2O)c1 (racemic) | 1490 | 2.5 | 7 |  | 120
20 | CCOC[C@H](Oc1cc(C[C@@H]2CS(=O)(=O)C[C@H](NCc3cccc(C(C)(C)C)c3)[C@H]2O)cc(F)c1N)C(F)(F)F | 1230 | 8 |  |  | 
21 | CC(C)(C)O[C@H]1C[C@@H]1CN[C@H]1CS(=O)(=O)C[C@@H](Cc2cc(F)c(N)c(OC(C(F)(F)F)C(F)(F)F)c2)[C@@H]1O (mixture of isomers) | 3710 |  | 4 |  | > 10000
22 | COCCOC[C@@H](Oc1cc(C[C@@H]2CS(=O)(=O)C[C@H](NCc3cccc(C(C)(C)C)c3)[C@H]2O)cc(F)c1N)C(F)(F)F | 250 | 12 |  |  | 

Next, values leading:

Row | IC50 (Cathepsin D) [nM] | Papp at 2 h, 5 µM (MDR1 (human) [1]) [×10⁻⁶ cm/s] | efflux ratio at 2 h, 5 µM (MDR1 (human) [2]) | IC50 (Cytochrome P450 3A4) [nM] | IC50 (Beta-secretase 1) [nM] | Structure (SMILES)
23 | 480 | 10 | 5 |  | 3 | C[C@@H](Oc1cc(C[C@@H]2CS(=O)(=O)C[C@H](NCc3cccc(C(C)(C)C)c3)[C@H]2O)cc(F)c1N)C(F)(F)F
24 | 2000 | 26 | 16 |  | 43 | CC(C)(C)c1cccc(CN[C@H]2CS(=O)(=O)C[C@@H](Cc3cc(F)c(N)c(OCCF)c3)[C@@H]2O)c1
25 | 1140 | 9 |  |  |  | CO[C@@H](Cc1cc(C[C@@H]2CS(=O)(=O)C[C@H](NCc3cccc(C(C)(C)C)c3)[C@H]2O)cc(F)c1N)C(F)(F)F
26 | 2000 | 23 | 2 |  | 870 | CCc1cc(C[C@@H]2CS(=O)(=O)C[C@H](NCc3cccc(C(C)(C)C)c3)[C@H]2O)cc(F)c1N
27 | 1740 | 16 | 3 |  | 94 | CC(C)(C)c1cccc(CN[C@H]2CS(=O)(=O)C[C@@H](Cc3cc(F)c(N)c(C4CC4)c3)[C@@H]2O)c1
28 | 510 | 3 | 2 |  | 150 | CC(C)(C)c1cccc(CN[C@H]2CS(=O)(=O)C[C@@H](Cc3cc(F)c(N)c(-c4ccoc4)c3)[C@@H]2O)c1
29 | 2220 | 7 | 3 |  | 56 | CCCOc1cc(CC2CS(=O)(=O)CC(NCc3cccc(C(C)(C)C)c3)[C@H]2O)cc(F)c1N (single isomer, unassigned)
30 | 540 | 14 | 27 |  | 120 | CC(C)(C)c1cccc(CN[C@H]2CS(=O)(=O)C[C@@H](Cc3cc(O)c(N)c(F)c3)[C@@H]2O)c1
31 | 3980 | 25 |  |  |  | COCCOc1cc(C[C@@H]2CS(=O)(=O)C[C@H](NCc3cccc(C(C)(C)C)c3)[C@H]2O)cc(F)c1N
32 | > 10000 | 17.4 | 16 |  | 1620 | CC(C)(C)c1cccc(CN[C@H]2CS(=O)(=O)C[C@@H](Cc3ccc(N)nc3)[C@@H]2O)c1 (racemic)
33 | 980 | 11 | 3 |  | 130 | CC(C)(C)c1cccc(CN[C@H]2CS(=O)(=O)C[C@@H](Cc3cc(F)c(N)c(CCC(F)(F)F)c3)[C@@H]2O)c1
34 | 1050 | 13 |  |  |  | CC(C)(C)c1cccc(CN[C@H]2CS(=O)(=O)C[C@@H](Cc3cc(F)c(N)c(C[C@H](O)C(F)(F)F)c3)[C@@H]2O)c1
35 | 360 | 2 | 2 |  | 79 | CC(C)(C)c1cccc(CN[C@H]2CS(=O)(=O)C[C@@H](Cc3cc(F)c(N)c(-c4ccco4)c3)[C@@H]2O)c1
36 | 5530 | 10 | 3 |  | 2750 | CC(C)(C)c1cccc(CN[C@H]2CS(=O)(=O)C[C@@H](Cc3ccc4[nH]ccc4c3)[C@@H]2O)c1 (racemic)
37 | 1150 | 23 |  |  |  | CC(C)(C)c1cccc(CN[C@H]2CS(=O)(=O)C[C@@H](Cc3cc(F)c(N)c(OC4COC4)c3)[C@@H]2O)c1
38 | 2220 | 14 | 3 |  | 43 | CC(C)Oc1cc(C[C@@H]2CS(=O)(=O)C[C@H](NCc3cccc(C(C)(C)C)c3)[C@H]2O)cc(F)c1N
39 | 2400 | 12 | 4 |  | 75 | CC(C)(C)c1cccc(CN[C@H]2CS(=O)(=O)C[C@@H](Cc3cc(F)c(N)c(OCCC(F)(F)F)c3)[C@@H]2O)c1
40 | 600 | 20 | 17 |  | 28 | CC(C)(C)c1cccc(CN[C@H]2CS(=O)(=O)C[C@@H](Cc3cc(F)c(N)c(-c4cc[nH]n4)c3)[C@@H]2O)c1 (racemic)
41 | 3750 | 23 | 11 |  | 1450 | CC(C)(C)c1cccc(CN[C@H]2CS(=O)(=O)C[C@@H](Cc3ccc4[nH]ncc4c3)[C@@H]2O)c1 (racemic)
42 | 390 | 6 | 3 |  | 11 | CC(C)(C)c1cccc(CN[C@H]2CS(=O)(=O)C[C@@H](Cc3cc(F)c(N)c(OC4CCC4)c3)[C@@H]2O)c1
43 | 1390 | 7 | 2 |  | 130 | CCCc1cc(C[C@@H]2CS(=O)(=O)C[C@H](NCc3cccc(C(C)(C)C)c3)[C@H]2O)cc(F)c1N

Reference: ChEMBL document CHEMBL2046351, “Discovery of cyclic sulfone hydroxyethylamines as potent and selective β-site APP-cleaving enzyme 1 (BACE1) inhibitors: structure-based design and in vivo reduction of amyloid β-peptides” (J Med Chem, 2012)
